From PMC4245169 (ACS Chemical Biology, 2014)

Assays:
[1] = system: E. coli whole cell extract (prokaryotic ribosomal preparation); assay: Cell free translation inhibition, E. coli S30 extract, luciferase reporter; assay type: biochemical; details: read-out: E. coli IC50, average of three independent experiments
How it was run: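 Test compound at varying concentrations preincubated 20 min at room temperature with E. coli S30 extract plus all amino acids. Luciferase control template then added and translation run 60 min at 37 °C, stopped on ice 5 min. Luminescence read right after luciferin addition. Triplicates normalised to vehicle control; macrolide positive controls. IC50 by logit regression, averaged over three independent experiments.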

[2] = system: rabbit reticulocyte whole cell lysate (eukaryotic ribosomal preparation); assay: Cell free translation inhibition, rabbit reticulocyte lysate; assay type: biochemical
How it was run: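 Nuclease-treated rabbit reticulocyte lysate was preincubated with test compound at varying concentrations and all amino acids for 20 min at room temperature. Luciferase control template was then added, and translation ran at 30 °C for 90 min before stopping on ice for 5 min. Luminescence was read after luciferin addition. Samples were run in triplicate and normalized to vehicle control. IC50 was fit by logit regression and averaged over three independent experiments.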

E. coli 23S rRNA [3] = assay: CMCT chemical footprinting of 23S rRNA in intact 70S ribosomes; assay type: binding; details: primer 2180; peptolides and 7b 150 μM, clarithromycin 50 μM
E. coli 23S rRNA [4] = details: cited from earlier work

CC[C@H]1OC(=O)[C@H](C)[C@@H](O[C@H]2C[C@@](C)(OC)[C@@H](O)[C@H](C)O2)[C@H](C)[C@@H](O[C@@H]2O[C@H](C)C[C@H](N(C)C)[C@H]2O)[C@](C)(OC)C[C@@H](C)C(=O)[C@H](C)[C@@H](O)[C@]1(C)O [clarithromycin 1, clarithromycin]
IC50 [1]: 0.32 ± 0.12 µM | inhibition of eukaryotic translation (in words) ([2]; RRL, controls at 250 μM): inactive | IC50 ([2]; read-out: rabbit retic. IC50, cell free translation, luciferase reporter, average of three independent experiments): > 250 µM | protection of U1963 from CMCT modification (E. coli 23S rRNA [3]): available to CMCT modification

CC[C@H]1OC(=O)[C@H](C)C(=O)[C@H](C)[C@@H](O[C@@H]2O[C@H](C)C[C@H](N(C)C)[C@H]2O)[C@](C)(OC)C[C@@H](C)C(=O)[C@H](C)[C@H]2N(CCCCn3cnc(-c4cccnc4)c3)C(=O)O[C@]12C [TEL, telithromycin]
protection of A752 (E. coli 23S rRNA [4]): protected
